Inhibition data for 1 molecule are collected here from ChEMBL document CHEMBL2429859, “Inhibiting aberrant signal transducer and activator of transcription protein activation with tetrapodal, small molecule Src homology 2 domain binders: promising agents against multiple myeloma” (J Med Chem, 2013).

Calls of active or inactive are those of the source. The rule behind the calls is not given here.

In this experiment the test system is JJN-3. Put plainly: Inhibition of total Stat3 level in human JJN-3 cells at 10 to 30 uM after 6 hrs by Western blot analysis. It is filed as functional, cell-based. The method in brief: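 Treated cells were washed in cold PBS and lysed 30 min on ice in Tris-HCl pH 7.4/NaCl/EDTA/1% NP-40 with PMSF, vanadate and protease inhibitors. Lysates were Bradford-normalized, and 10-30 µg protein was run on 7-10% SDS-PAGE and transferred to PVDF. Blots were blocked in 5% BSA/TBST, probed overnight at 4 °C, then with HRP secondary, and detected by ECL.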
In general terms: In western blotting, separated proteins are transferred to a membrane and probed.

For the molecule `Cc1ccc(S(=O)(=O)N(CC(=O)N(Cc2ccc(C3CCCCC3)cc2)c2ccc(C(=O)O)c(O)c2)Cc2ccccc2C(F)(F)F)cc1`, the inhibition entry is “inactive”.
